Experimental data taken from ChEMBL document CHEMBL1800057, “Discovery of dual inducible/neuronal nitric oxide synthase (iNOS/nNOS) inhibitor development candidate 4-((2-cyclobutyl-1H-imidazo[4,5-b]pyrazin-1-yl)methyl)-7,8-difluoroquinolin-2(1H)-one (KD7332) part 2: identification of a novel, potent, and selective series of benzimidazole-quinolinone …” (J Med Chem, 2010).
pEC50: −log10 of the molar value.

Legend:
[1] = species on record: Homo sapiens; assay: Ratio of IC50 for human nNOS to EC50 for human iNOS
[2] = AUC in mouse at 3 mg/kg, iv and 10 mg/kg, po; assay type: ADME, organism-based; settings: plasma
[3] = Cmax in mouse at 3 mg/kg, iv and 10 mg/kg, po; assay type: ADME, organism-based; settings: in vivo
[4] = molecular target: T1, Nitric oxide synthase 1 (Homo sapiens, UniProt P29475); assay: Inhibition of human nNOS expressed in HEK293 cells assessed as inhibition ionomycin induced nitric oxide production incubated for 24 hrs measured after 18 hrs of ionomycin challenge using 2,3-diaminonaphthalene by fluorescence assay; assay type: cell-based
Outline: (§1)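 HEK293 cells transfected for 4 h at 37 °C with human nNOS (10 μg) or human eNOS (15 μg) plasmid (Fugene 6, 3:1). Cells replated at 5e5 cells/mL and dosed with compound at once; SEITU (100 μM final) as positive control. After 24 h, cells activated with A23187 (83 nM final) for eNOS or ionomycin (30 μM final) for nNOS. NO read 18 h later as nitrite-DAN fluorescence.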

[5] = tested on: Liver; assay: Half life in mouse liver microsomes assessed as formation of oxidation product and glucuronide conjugate; assay type: ADME, Microsome
Outline: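 Mouse liver microsomes run under combined phase I oxidation and phase II glucuronide conjugation; half-life reported in minutes.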

[6] = molecular target: T2, Nitric oxide synthase, inducible (Mus musculus, UniProt P29477); assay: Inhibition of mouse iNOS expressed in HEK293 cells assessed as inhibition of nitric oxide production after 18 hrs using 2,3-diaminonaphthalene by fluorescence assay; assay type: cell-based
T2 sequence (P29477 whole entry): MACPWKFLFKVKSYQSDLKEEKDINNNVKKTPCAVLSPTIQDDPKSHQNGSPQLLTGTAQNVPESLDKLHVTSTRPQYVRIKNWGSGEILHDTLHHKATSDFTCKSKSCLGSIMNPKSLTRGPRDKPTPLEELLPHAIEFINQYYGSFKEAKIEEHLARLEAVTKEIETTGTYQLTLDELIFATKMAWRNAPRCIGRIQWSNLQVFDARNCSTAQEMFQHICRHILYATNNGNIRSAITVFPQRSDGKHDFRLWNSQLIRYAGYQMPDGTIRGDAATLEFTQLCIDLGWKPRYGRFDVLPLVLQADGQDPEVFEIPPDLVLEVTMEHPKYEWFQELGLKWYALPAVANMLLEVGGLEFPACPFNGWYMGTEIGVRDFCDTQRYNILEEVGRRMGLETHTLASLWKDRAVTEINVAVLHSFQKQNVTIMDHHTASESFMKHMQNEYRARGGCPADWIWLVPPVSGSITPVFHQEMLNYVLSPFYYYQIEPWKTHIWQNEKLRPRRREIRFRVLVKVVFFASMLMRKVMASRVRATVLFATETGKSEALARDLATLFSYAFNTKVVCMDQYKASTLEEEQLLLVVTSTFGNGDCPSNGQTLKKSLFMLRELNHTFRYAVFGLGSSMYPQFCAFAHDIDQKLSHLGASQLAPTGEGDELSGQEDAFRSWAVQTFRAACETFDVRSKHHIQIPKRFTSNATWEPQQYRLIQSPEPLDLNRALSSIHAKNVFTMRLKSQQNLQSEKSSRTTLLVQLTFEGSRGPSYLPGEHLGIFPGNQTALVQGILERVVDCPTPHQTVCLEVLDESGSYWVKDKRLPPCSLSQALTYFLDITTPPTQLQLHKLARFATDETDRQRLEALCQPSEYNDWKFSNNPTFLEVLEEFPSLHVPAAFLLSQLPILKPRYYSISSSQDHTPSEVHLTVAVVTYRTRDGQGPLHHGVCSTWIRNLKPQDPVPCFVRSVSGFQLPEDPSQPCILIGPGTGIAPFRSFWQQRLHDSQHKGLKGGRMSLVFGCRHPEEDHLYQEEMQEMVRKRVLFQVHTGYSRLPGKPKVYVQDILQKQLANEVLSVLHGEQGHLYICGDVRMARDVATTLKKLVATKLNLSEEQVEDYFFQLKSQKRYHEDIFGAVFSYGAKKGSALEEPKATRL
Outline: (§2)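 HEK293 cells grown to ~70% confluence in DMEM/10% FBS with pen/strep, transiently transfected with 10 μg human or murine iNOS plasmid plus Fugene 6 for 4 h at 37 °C, 10% CO2. Cells replated at 5e5 cells/mL and dosed with compound at once; 1400W (100 μM final) as positive control. After 18 h, DAN (10 μg/mL final) in HCl (0.1 N final) added for 20 min at room temperature. Fluorescence read after NaOH (0.12 N final).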

[7] = Half life in mouse at 10 mg/kg, po; assay type: ADME, organism-based; parameters: dose 10 mg/kg, route oral; settings: in vivo
[8] = molecular target: T3, Nitric oxide synthase 3 (Homo sapiens, UniProt P29474); assay: Inhibition of human eNOS expressed in HEK293 cells assessed as inhibition A23187 induced nitric oxide production incubated for 24 hrs measured after 18 hrs of […] challenge using 2,3-diaminonaphthalene by fluorescence assay; assay type: cell-based; outline: as §1
T3 sequence (P29474 whole entry): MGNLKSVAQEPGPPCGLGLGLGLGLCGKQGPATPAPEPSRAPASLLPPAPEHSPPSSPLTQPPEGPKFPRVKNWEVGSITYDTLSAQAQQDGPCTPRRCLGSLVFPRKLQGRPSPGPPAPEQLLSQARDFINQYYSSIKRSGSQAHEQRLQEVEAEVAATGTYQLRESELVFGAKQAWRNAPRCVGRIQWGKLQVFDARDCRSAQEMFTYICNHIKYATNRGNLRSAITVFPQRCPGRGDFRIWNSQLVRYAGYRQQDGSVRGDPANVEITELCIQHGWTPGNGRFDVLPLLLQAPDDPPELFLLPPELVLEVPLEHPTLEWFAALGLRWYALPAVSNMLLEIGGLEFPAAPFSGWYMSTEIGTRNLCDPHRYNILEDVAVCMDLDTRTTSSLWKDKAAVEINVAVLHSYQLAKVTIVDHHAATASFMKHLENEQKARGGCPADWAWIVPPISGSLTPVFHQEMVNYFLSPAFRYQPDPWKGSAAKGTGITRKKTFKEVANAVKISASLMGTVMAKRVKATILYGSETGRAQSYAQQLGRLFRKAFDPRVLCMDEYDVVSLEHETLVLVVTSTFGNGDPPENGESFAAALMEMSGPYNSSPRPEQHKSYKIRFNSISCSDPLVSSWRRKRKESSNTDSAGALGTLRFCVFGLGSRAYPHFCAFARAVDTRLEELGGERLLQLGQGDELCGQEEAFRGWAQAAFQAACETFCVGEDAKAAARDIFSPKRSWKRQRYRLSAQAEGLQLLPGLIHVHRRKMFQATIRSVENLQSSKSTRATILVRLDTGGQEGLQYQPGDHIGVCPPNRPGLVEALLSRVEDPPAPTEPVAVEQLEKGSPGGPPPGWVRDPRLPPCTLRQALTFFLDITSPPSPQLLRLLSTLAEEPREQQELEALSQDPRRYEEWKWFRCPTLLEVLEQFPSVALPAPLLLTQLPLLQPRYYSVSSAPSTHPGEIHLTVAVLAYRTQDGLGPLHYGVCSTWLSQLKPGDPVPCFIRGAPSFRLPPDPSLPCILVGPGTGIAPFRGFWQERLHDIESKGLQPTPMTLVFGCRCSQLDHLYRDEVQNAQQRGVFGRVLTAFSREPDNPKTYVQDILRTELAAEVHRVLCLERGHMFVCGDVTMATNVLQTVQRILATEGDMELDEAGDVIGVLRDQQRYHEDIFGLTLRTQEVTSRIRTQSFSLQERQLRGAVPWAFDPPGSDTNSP

[9] = species on record: Homo sapiens; assay: Ratio of IC50 for human eNOS to EC50 for human iNOS
[10] = tested on: Mus musculus; assay: Inhibition of LPS-induced iNOS activation in BALB/c mouse assessed as plasma nitrate levels administered via oral gavage before LPS challenge measured after 6 to 8 hrs using 2,3-diaminonaphthalene by fluorescence assay; assay type: functional
Outline: (§3)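 Male BALB/c mice dosed by oral gavage (90% PEG/5% Tween 80/5% PVP + 0.5% w/v CMC) immediately before LPS (10 mg/kg ip in 0.9% NaCl). Mice killed at 6 h. EDTA plasma analysed for nitrate and drug levels; nitrite measured by DAN fluorescence.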

[11] = molecular target: Nitric oxide synthase, inducible (Homo sapiens, UniProt P35228); assay: Inhibition of human iNOS expressed in HEK293 cells assessed as inhibition of nitric oxide production after 18 hrs using 2,3-diaminonaphthalene by fluorescence assay; assay type: cell-based; outline: as §2
[12] = AUC in rhesus monkey at 3 mg/kg, iv and 10 mg/kg, po; assay type: ADME, organism-based, Macaca mulatta; settings: plasma
Outline: (§4)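 Rhesus pharmacokinetics: 3 mg/kg iv and 10 mg/kg po, HCl salt. Clp, t1/2, Vdss, Cmax, AUC, oral t1/2 and %F reported.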

[13] = Half life in rhesus monkey at 10 mg/kg, po; assay type: ADME, organism-based, Macaca mulatta; parameters: dose 10 mg/kg, route oral; settings: in vivo
[14] = Bioavailability in rhesus monkey at 3 mg/kg, iv and 10 mg/kg, po; assay type: ADME, organism-based, Macaca mulatta; settings: in vivo; outline: as §4
[15] = Plasma clearance in rhesus monkey at 3 mg/kg, iv and 10 mg/kg, po; assay type: ADME, organism-based, Macaca mulatta; outline: as §4
[16] = Volume of distribution at steady state in rhesus monkey at 3 mg/kg, iv and 10 mg/kg, po; assay type: ADME, organism-based, Macaca mulatta; settings: in vivo, read-out: Vdss; outline: as §4
[17] = Cmax in rhesus monkey at 3 mg/kg, iv and 10 mg/kg, po; assay type: ADME, organism-based, Macaca mulatta; settings: in vivo; outline: as §4
[18] = Half life in rhesus monkey at 3 mg/kg, iv and 10 mg/kg, po; assay type: ADME, organism-based, Macaca mulatta; settings: in vivo; outline: as §4
[19] = Plasma clearance in mouse at 3 mg/kg, iv and 10 mg/kg, po; assay type: ADME, organism-based
[20] = Half life in mouse at 3 mg/kg, iv and 10 mg/kg, po; settings: in vivo
[21] = tested on: Mus musculus; assay: Inhibition of LPS-induced iNOS activation in BALB/c mouse assessed as plasma nitrate levels at 30 mg/kg administered via oral gavage before LPS challenge measured after 6 to 8 hrs using 2,3-diaminonaphthalene by fluorescence assay relative to control; assay type: functional; outline: as §3
[22] = Oral bioavailability in mouse at 10 mg/kg; assay type: ADME, organism-based; settings: in vivo
[23] = Volume of distribution at steady state in mouse at 3 mg/kg, iv and 10 mg/kg, po; assay type: ADME, organism-based; settings: in vivo, read-out: Vdss
[24] = molecular target: T4, Nitric oxide synthase 3 (Homo sapiens) (UniProt P29474); assay: Inhibition of human eNOS expressed in HEK293 cells assessed as inhibition A23187 induced nitric oxide production at 100 uM incubated for 24 hrs measured after 18 hrs of […] challenge using 2,3-diaminonaphthalene by fluorescence assay; assay type: cell-based
T4 sequence (whole entry): T3 sequence (P29474 whole entry)

[25] = molecular target: T1, Nitric oxide synthase 1; assay: Inhibition of human nNOS expressed in HEK293 cells assessed as inhibition ionomycin induced nitric oxide production at 10 uM incubated for 24 hrs measured after 18 hrs of ionomycin challenge using 2,3-diaminonaphthalene by fluorescence assay; assay type: cell-based

Chain of Nitric oxide synthase, inducible (Homo sapiens, UniProt P35228) (P35228 whole entry): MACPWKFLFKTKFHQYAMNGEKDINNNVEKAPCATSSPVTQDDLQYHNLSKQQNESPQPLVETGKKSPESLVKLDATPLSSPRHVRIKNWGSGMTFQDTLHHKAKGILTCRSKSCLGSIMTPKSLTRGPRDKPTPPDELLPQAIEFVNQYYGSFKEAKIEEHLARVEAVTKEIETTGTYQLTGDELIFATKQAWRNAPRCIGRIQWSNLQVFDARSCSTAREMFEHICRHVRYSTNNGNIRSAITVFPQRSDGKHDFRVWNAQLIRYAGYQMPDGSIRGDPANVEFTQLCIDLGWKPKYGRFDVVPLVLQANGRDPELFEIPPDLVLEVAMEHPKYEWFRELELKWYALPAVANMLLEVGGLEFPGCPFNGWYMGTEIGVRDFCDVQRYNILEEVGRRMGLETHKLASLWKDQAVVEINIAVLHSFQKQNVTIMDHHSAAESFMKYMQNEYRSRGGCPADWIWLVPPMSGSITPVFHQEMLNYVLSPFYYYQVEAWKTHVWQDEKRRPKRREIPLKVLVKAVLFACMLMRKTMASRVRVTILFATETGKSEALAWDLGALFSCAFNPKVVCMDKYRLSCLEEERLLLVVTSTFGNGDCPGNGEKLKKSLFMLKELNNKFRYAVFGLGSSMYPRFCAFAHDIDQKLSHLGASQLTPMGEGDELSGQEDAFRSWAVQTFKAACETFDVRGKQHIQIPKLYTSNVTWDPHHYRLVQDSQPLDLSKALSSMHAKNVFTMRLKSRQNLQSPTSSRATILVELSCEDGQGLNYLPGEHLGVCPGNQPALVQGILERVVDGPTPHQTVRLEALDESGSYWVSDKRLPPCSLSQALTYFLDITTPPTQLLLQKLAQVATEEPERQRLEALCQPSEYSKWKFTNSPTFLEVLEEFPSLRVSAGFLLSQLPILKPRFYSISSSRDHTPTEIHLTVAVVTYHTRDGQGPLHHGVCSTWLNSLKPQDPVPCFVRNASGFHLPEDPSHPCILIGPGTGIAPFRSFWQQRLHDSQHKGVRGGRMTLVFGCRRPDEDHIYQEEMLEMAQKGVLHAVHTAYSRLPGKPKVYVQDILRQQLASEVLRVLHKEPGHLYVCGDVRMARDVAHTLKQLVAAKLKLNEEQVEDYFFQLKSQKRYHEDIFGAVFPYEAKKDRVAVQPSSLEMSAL
T1 sequence (P29475 whole entry): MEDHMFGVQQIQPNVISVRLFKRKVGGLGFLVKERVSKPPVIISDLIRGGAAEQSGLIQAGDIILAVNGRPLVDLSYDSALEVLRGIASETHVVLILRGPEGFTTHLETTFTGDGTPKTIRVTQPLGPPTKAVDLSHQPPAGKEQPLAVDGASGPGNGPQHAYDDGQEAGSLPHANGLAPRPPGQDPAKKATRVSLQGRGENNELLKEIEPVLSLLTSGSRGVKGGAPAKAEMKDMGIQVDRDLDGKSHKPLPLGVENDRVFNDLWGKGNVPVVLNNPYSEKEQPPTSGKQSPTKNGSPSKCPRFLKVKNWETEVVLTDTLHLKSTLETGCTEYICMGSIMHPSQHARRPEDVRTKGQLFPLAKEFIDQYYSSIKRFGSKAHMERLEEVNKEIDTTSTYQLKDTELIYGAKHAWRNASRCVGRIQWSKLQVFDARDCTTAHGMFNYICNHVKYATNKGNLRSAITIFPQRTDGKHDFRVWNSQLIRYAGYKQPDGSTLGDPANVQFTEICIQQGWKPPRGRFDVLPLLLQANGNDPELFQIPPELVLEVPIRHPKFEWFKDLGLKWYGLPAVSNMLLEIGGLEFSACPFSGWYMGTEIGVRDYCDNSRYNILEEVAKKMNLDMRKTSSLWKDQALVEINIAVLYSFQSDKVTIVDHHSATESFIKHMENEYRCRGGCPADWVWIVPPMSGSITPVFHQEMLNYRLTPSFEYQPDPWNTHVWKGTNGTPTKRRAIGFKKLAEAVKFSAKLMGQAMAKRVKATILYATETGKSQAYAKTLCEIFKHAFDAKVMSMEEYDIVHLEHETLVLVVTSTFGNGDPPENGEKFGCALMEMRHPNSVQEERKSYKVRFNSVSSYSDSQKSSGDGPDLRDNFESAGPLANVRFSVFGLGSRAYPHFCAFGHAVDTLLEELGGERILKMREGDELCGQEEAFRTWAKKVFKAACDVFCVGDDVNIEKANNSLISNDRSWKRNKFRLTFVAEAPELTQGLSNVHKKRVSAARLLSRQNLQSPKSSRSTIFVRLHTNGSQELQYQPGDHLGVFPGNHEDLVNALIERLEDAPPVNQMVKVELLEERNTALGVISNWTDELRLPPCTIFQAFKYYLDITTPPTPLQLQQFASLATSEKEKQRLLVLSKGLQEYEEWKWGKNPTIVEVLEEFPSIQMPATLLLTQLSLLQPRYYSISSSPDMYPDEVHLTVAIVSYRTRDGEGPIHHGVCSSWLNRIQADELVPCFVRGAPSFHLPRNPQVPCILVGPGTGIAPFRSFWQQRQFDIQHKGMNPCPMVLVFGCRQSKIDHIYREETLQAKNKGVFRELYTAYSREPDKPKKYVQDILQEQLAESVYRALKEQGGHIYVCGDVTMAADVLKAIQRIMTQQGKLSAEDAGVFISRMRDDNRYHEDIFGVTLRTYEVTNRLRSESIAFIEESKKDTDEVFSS

Row | SMILES | Ratio EC50 [1] | AUC [2] | Cmax [3] | pEC50 [4] | t1/2 [5] | pEC50 [6] | half-life [7] | pEC50 [8] | Ratio EC50 [9] | pEC50 [11] | clearance [19] | half-life [20] | bioavailability [22] | Vd [23] | ED50 [10] | other results
1 | CC(C)Cc1nc2nccnc2n1Cc1cc(=O)[nH]c2c(F)c(F)ccc12.Cl | – | – | – | – | – | – | – | – | – | – | – | – | – | – | – | AUC [12]: 3200 ng·h/mL; half-life [13]: 15 h; bioavailability [14]: 59%; clearance [15]: 18 mL/min/kg; Vd [16]: 19 L/kg; Cmax [17]: 210 ng/mL; half-life [18]: 21 h
2 | Cc1ncsc1-c1nc2ccccc2n1Cc1cc(=O)[nH]c2c(F)c(F)ccc12 | 0.8 | 5670 ng·h/mL | 3800 ng/mL | 5.82 | 1.63 h | 4.99 | 3.1 h | 5.17 | 3.8 | 5.74 | 12 mL/min/kg | 2.3 h | 39% | 1.2 L/kg | – | inhibition in vivo at 30 mg/kg [21]: 30%
3 | O=c1cc(Cn2c(-c3cccnc3)nc3ccccc32)c2ccc(F)c(F)c2[nH]1 | > 1 | – | – | < 5.00 | > 2 h | – | – | < 4.00 | > 11 | 5.03 | – | – | – | – | – | inhibition [24]: < 50%; inhibition [25]: < 50%

More lines, main results first:

Row | Ratio EC50 [1] | AUC [2] | Cmax [3] | pEC50 [4] | t1/2 [5] | pEC50 [6] | half-life [7] | pEC50 [8] | Ratio EC50 [9] | pEC50 [11] | clearance [19] | half-life [20] | bioavailability [22] | Vd [23] | SMILES | ED50 [10] | other results
4 | 1.2 | 10000 ng·h/mL | 5700 ng/mL | 6.49 | > 2 h | 5.68 | 1.4 h | 5.23 | 23 | 6.59 | – | – | – | – | O=c1cc(Cn2c(C3CCC3)nc3ccccc32)c2ccc(F)c(F)c2[nH]1 | 4 mg/kg | –
5 | 0.8 | 19300 ng·h/mL | 14000 ng/mL | 6.19 | > 2 h | 5.36 | 2.6 h | 4.95 | 14 | 6.10 | 5.9 mL/min/kg | 2.1 h | 58% | 0.7 L/kg | CC(C)c1nc2ccccc2n1Cc1cc(=O)[nH]c2c(F)c(F)ccc12 | 6 mg/kg | –
